Data as given in ChEMBL document CHEMBL1124262, “Cardiotonic agents. Synthesis and inotropic activity of a series of isoquinolin-3-ol derivatives” (J Med Chem, 1988).

Tests used:
Canis familiaris [1] = assay: Percent change in heart rate (HR) in anesthetized open chest dogs after a iv dose of 0.875 mg/kg; type: functional, Canis lupus familiaris
In short: (§1)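 Anesthetized open-chest dogs, one drug per animal. Compound is in DMF diluted to 10% in saline, or given as the HCl salt in saline. It is infused into the femoral vein by pump at 0.58-2.2 mL/min in 3-4 stepwise cumulative doses, each over 5 min after the prior peak. Readings are CF by right-ventricle strain gauge, dP/dtmax by Millar LV catheter, HR by cardiotachometer and MAP from femoral artery, as % change from predrug control.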

Canis familiaris [2] = assay: 50% increase in contractile force in one to three anesthetized dogs administered intravenously; type: functional; conditions: Canis lupus familiaris, iv
In short: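 Anesthetized dogs (one to three). Compound is infused iv in three to four stepwise increasing doses, each over 5 min once the previous effect has peaked. Contractile force is recorded with a Walton Brodie strain gauge on the right ventricle. The dose (μg/kg) giving a 50% rise over control CF is read from the dose-response curve, graphically (n < 3) or by linear regression (n ≥ 3).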

Canis familiaris [3] = assay: Percent change in mean arterial blood pressure (MAP) in anesthetized open chest dogs iv administration at 0.875 mg/kg; type: functional, Canis lupus familiaris; in short: as §1
Canis familiaris [4] = assay: Change in left ventricular pressure of anaesthetized, open chest dogs following 0.875 mg/kg i.v. administration.; type: functional, Canis lupus familiaris, Heart left ventricle; conditions: route intravenous; in short: as §1
Phosphodiesterase 3 = Phosphodiesterase 3 (Homo sapiens, UniProt Q14432+Q13370); assay: Inhibition of phosphodiesterase fraction III in anesthetized open chest dogs; type: functional, Canis lupus familiaris; conditions: target entry is the homologue from another species
In short: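 Enzyme is dog heart PDE-III, the third DEAE-cellulose fraction eluted at 800 mM sodium acetate. Compounds are tested at 0.01–1000 μM with 0.25 μM cAMP containing [³H]cAMP, in 0.05 M Tris-HCl pH 7.4 with 5 mM MgCl2. The reaction is stopped by heat, then snake venom converts product to adenosine. [³H]adenosine is counted by scintillation after Dowex separation. IC50 comes from ≥2 determinations, each in duplicate.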

Canis familiaris [5] = assay: Change in heart contractile force of anaesthetized, open chest dogs following 0.875 mg/kg i.v. administration.; type: functional, Canis lupus familiaris; conditions: route intravenous; in short: as §1
Canis familiaris [6] = assay: (§2) Percent change in heart rate (HR) in anesthetized open chest dogs after a iv dose of 0.1 mg/kg; type: functional, Canis lupus familiaris; in short: as §1
Canis familiaris [7] = assay: Percent change in heart rate (HR) in anesthetized open chest dogs after a iv dose of 1 mg/kg; type: functional, Canis lupus familiaris; in short: as §1
Canis familiaris [8] = assay: (§3) Percent change in mean arterial blood pressure (MAP) in anesthetized open chest dogs iv administration at 0.1 mg/kg; type: functional, Canis lupus familiaris; in short: as §1
Canis familiaris [9] = assay: Percent increase in left ventricular pressure (dP/dtmax) of anesthetized dog after id administration at 1 mg/kg; type: functional, Canis lupus familiaris, Heart left ventricle; conditions: route intraduodenal
In short: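 Anesthetized open-chest dogs. Left ventricular pressure was measured by Millar catheter and dP/dtmax derived. Compound was given as a 10-mL bolus into the duodenum through a catheter placed 2 cm distal to the pylorus via flank incision. Dissolved in DMF diluted to 10% in saline, or as HCl salt in saline. Response is % change over predrug control, monitored continuously.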

Canis familiaris [10] = assay: Percent increase in contractile force (CF) in anesthetized open-chest dogs iv administration of 0.1 mg/kg; type: functional, Canis lupus familiaris; in short: as §1
Canis familiaris [11] = assay: Percent change in left ventricular pressure (dP/dtmax) in anesthetized dog after iv administration at 0.1 mg/kg; type: functional, Canis lupus familiaris, Heart left ventricle; in short: as §1
Canis familiaris [12] = assay: Percent increase in contractile force (CF) in anesthetized open-chest dogs id administration of 1 mg/kg; type: functional, Canis lupus familiaris; conditions: route intraduodenal
In short: (§4)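 Anesthetized open-chest dogs. A 10-mL bolus is injected into the duodenum through a catheter placed 2 cm distal to the pylorus. Contractile force is measured with a Walton Brodie strain gauge sutured to the right ventricle, at a baseline tension of 100 g, and monitored continuously. Results are given as % increase from predrug control against cumulative dose.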

Canis familiaris [13] = assay: Percent change in mean arterial blood pressure (MAP) in anesthetized open chest dogs iv administration at 1 mg/kg; type: functional, Canis lupus familiaris; in short: as §1
Canis familiaris [14] = assay: Percent increase in contractile force (CF) in anesthetized open-chest dogs iv administration of 8.75 mg/kg; type: functional, Canis lupus familiaris
In short: (§5)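 Anesthetized open-chest dogs. After a right thoracotomy, contractile force was recorded by a Walton Brodie strain gauge sutured to the right ventricle at 100 g baseline tension. Compound was given iv by infusion pump into a femoral vein, one drug per animal, in three to four stepwise increasing doses. Each dose ran over 5 min, starting once the previous dose's effect peaked. Values are % increase over predrug control vs cumulative mg/kg dose.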

Canis familiaris [15] = assay: Percent change in mean arterial blood pressure (MAP) in anesthetized open chest dogs iv administration at 8.75 mg/kg; type: functional, Canis lupus familiaris; in short: as §1
Canis familiaris [16] = assay: Percent change in left ventricular pressure (dP/dtmax) in anesthetized dog after iv administration at 8.75 mg/kg; type: functional, Canis lupus familiaris, Heart left ventricle; in short: as §1
Canis familiaris [17] = assay: Percent change in heart rate (HR) in anesthetized open chest dogs after a iv dose of 8.75 mg/kg; type: functional, Canis lupus familiaris; in short: as §1
Canis familiaris [18] = assay: as §2; type: functional, Canis lupus familiaris; in short: as §1; remark: listed apart in the source
Canis familiaris [19] = assay: as §3; type: functional, Canis lupus familiaris; in short: as §1; remark: listed apart in the source
Canis familiaris [20] = assay: Percent increase in contractile force (CF) in anesthetized open-chest dogs id administration of 0.100 mg/kg; type: functional, Canis lupus familiaris; conditions: dose 0.1 mg/kg; route intraduodenal; in short: as §4
Canis familiaris [21] = assay: Percent increase in contractile force (CF) in anesthetized open-chest dogs iv administration of 0.100 mg/kg; type: functional, Canis lupus familiaris; conditions: dose 0.1 mg/kg; in short: as §1
Canis familiaris [22] = assay: Percent change in mean arterial blood pressure (MAP) in anesthetized open chest dogs iv administration at 0.375 mg/kg; type: functional, Canis lupus familiaris; in short: as §1
Canis familiaris [23] = assay: Percent change in heart rate (HR) in anesthetized open chest dogs after a iv dose of 0.375 mg/kg; type: functional, Canis lupus familiaris; in short: as §1
Canis familiaris [24] = assay: Percent change in left ventricular pressure (dP/dtmax) in anesthetized dog after iv administration at 0.375 mg/kg; type: functional, Canis lupus familiaris, Heart left ventricle; in short: as §1
Canis familiaris [25] = assay: Percent increase in contractile force (CF) in anesthetized open-chest dogs iv administration of 0.375 mg/kg; type: functional, Canis lupus familiaris; in short: as §5
Canis familiaris [26] = assay: Change in heart rate of anaesthetized, open chest dogs following 0.875 mg/kg i.v. administration.; type: functional, Canis lupus familiaris; conditions: route intravenous; in short: as §1
Canis familiaris [27] = assay: Percent change in mean arterial blood pressure (MAP) in anesthetized open chest dogs iv administration at 0.8750 mg/kg; type: functional, Canis lupus familiaris; conditions: dose 0.875 mg/kg; in short: as §1
Canis familiaris [28] = assay: Contractile force in anesthetized open chest dogs id administration 1.00 mg/kg; type: functional, Canis lupus familiaris; conditions: route intraduodenal; in short: as §4
Canis familiaris [29] = assay: Percent change in mean arterial blood pressure (MAP) in anesthetized open chest dogs iv administration at 0.9250 mg/kg; type: functional, Canis lupus familiaris; conditions: dose 0.925 mg/kg; in short: as §1
Canis familiaris [30] = assay: Percent change in left ventricular pressure (dP/dtmax) in anesthetized dog after iv administration at 0.925 mg/kg; type: functional, Canis lupus familiaris, Heart left ventricle; in short: as §1
Canis familiaris [31] = assay: Percent increase in contractile force (CF) in anesthetized open-chest dogs iv administration of 0.925 mg/kg; type: functional, Canis lupus familiaris; in short: as §5
Canis familiaris [32] = assay: Percent change in heart rate (HR) in anesthetized open chest dogs after a iv dose of 0.925 mg/kg; type: functional, Canis lupus familiaris; in short: as §1
Canis familiaris [33] = assay: Percent change in heart rate (HR) in anesthetized open chest dogs after a iv dose of 10 mg/kg; type: functional, Canis lupus familiaris; in short: as §1
Canis familiaris [34] = assay: Percent change in left ventricular pressure (dP/dtmax) in anesthetized dog after iv administration at 10 mg/kg; type: functional, Canis lupus familiaris, Heart left ventricle; in short: as §1
Canis familiaris [35] = assay: Percent change in mean arterial blood pressure (MAP) in anesthetized open chest dogs iv administration at 10 mg/kg; type: functional, Canis lupus familiaris; in short: as §1
Canis familiaris [36] = assay: Percent increase in contractile force (CF) in anesthetized open-chest dogs id administration of 10 mg/kg; type: functional, Canis lupus familiaris; conditions: route intraduodenal; in short: as §4
Canis familiaris [37] = assay: Percent change in mean arterial blood pressure (MAP) in anesthetized open chest dogs iv administration at 3.75 mg/kg; type: functional, Canis lupus familiaris; in short: as §1
Canis familiaris [38] = assay: Percent increase in contractile force (CF) in anesthetized open-chest dogs iv administration of 3.75 mg/kg; type: functional, Canis lupus familiaris; in short: as §5
Canis familiaris [39] = assay: Percent change in left ventricular pressure (dP/dtmax) in anesthetized dog after iv administration at 3.75 mg/kg; type: functional, Canis lupus familiaris, Heart left ventricle; in short: as §1
Canis familiaris [40] = assay: Percent change in heart rate (HR) in anesthetized open chest dogs after a iv dose of 3.75 mg/kg; type: functional, Canis lupus familiaris; in short: as §1

COc1cc(OC)c2c(C)nc(O)cc2c1
Change (Canis familiaris [1]): 13% | ED50 (Canis familiaris [2]): 0.375 mg/kg | Change (Canis familiaris [3]): -18% | Increase (Canis familiaris [4]): 62% | IC50 (Phosphodiesterase 3): 80 µM | Increase (Canis familiaris [5]): 91%

COc1cc2c(C)nc(O)c(C)c2cc1OC
ED50 (Canis familiaris [2]): 0.04 mg/kg | Change (Canis familiaris [6]): 15% | Change (Canis familiaris [7]): 8% | Change (Canis familiaris [8]): -4% | Increase (Canis familiaris [9]): 30% | IC50 (Phosphodiesterase 3): 10 µM | Increase (Canis familiaris [10]): 80% | Increase (Canis familiaris [11]): 48% | Increase (Canis familiaris [12]): 64% | Change (Canis familiaris [13]): -6%

COc1ccc2cc(O)ncc2c1OC
Increase (Canis familiaris [14]): 60% | Change (Canis familiaris [15]): -7% | Increase (Canis familiaris [16]): 34% | Change (Canis familiaris [17]): 13%

Cc1[nH]c(=O)c(C#N)cc1-c1ccncc1 [MILRINONE]
Change (Canis familiaris [18]): 14% | Change (Canis familiaris [19]): -13% | Change (Canis familiaris [6]): 15% | Change (Canis familiaris [8]): -3% | Increase (Canis familiaris [9]): 36% | Increase (Canis familiaris [11]): 76% | Increase (Canis familiaris [20]): 85% | Increase (Canis familiaris [21]): 105%

COc1cc2c(C)nc(OC(C)=O)c(Br)c2cc1OC
Change (Canis familiaris [22]): -33% | Change (Canis familiaris [23]): 15% | Increase (Canis familiaris [24]): 60% | Increase (Canis familiaris [25]): 117%

CCCc1c(O)nc(C)c2cc(OC)c(OC)cc12
Change (Canis familiaris [26]): 22% | Change (Canis familiaris [27]): 4% | ED50 (Canis familiaris [2]): 0.125 mg/kg | Increase (Canis familiaris [28]): 20% | Change (Canis familiaris [7]): 5% | Increase (Canis familiaris [4]): 55% | Increase (Canis familiaris [9]): 20% | IC50 (Phosphodiesterase 3): 5 µM | Increase (Canis familiaris [5]): 108% | Change (Canis familiaris [13]): 3%

COc1ccc2c(C)nc(O)cc2c1
Change (Canis familiaris [29]): 0% | Increase (Canis familiaris [30]): 56% | ED50 (Canis familiaris [2]): 0.6 mg/kg | IC50 (Phosphodiesterase 3): 160 µM | Increase (Canis familiaris [31]): 65% | Change (Canis familiaris [32]): 8%

COC(=O)CCc1c(O)nc(C)c2cc(OC)c(OC)cc12
Change (Canis familiaris [26]): 34% | Change (Canis familiaris [27]): -12% | Change (Canis familiaris [33]): 12% | ED50 (Canis familiaris [2]): 0.165 mg/kg | Increase (Canis familiaris [34]): 52% | Increase (Canis familiaris [4]): 78% | IC50 (Phosphodiesterase 3): 35 µM | Change (Canis familiaris [35]): -11% | Increase (Canis familiaris [36]): 105% | Increase (Canis familiaris [5]): 140%

Cc1nc(O)cc2cc3c(cc12)OCO3
Change (Canis familiaris [37]): -10% | Increase (Canis familiaris [38]): 82% | Increase (Canis familiaris [39]): 32% | Change (Canis familiaris [40]): 13%
